Test results taken from article PMC5307915 (Pharmacognosy Magazine, 2017).

Columns and labels:
purified human IDO [1] = target: T1, purified human IDO (Homo sapiens, UniProt P14902); assay: IDO assay; assay type: biochemical; details: for inhibition at 100 µM: read-out: IDO inhibition at 100 μM (%)
Method in brief: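 Test compound, serially diluted in DMSO, mixed with 1 μg purified human IDO in 50 mM potassium phosphate, pH 6.5. Ascorbic acid, methylene blue, catalase and 200 μM L-tryptophan added; 1 h at 37°C. Stopped with 30% TCA, 15 min at 65°C, then centrifuged. Supernatant mixed 1:1 with Ehrlich's reagent at RT; kynurenine read at 480 nm. Screened at 100 μM; IC50 from lower concentrations; menadione as positive control; at least triplicate.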

purified human IDO [2] = target: T1, purified human IDO; assay: Determination of inhibition pattern of IDO inhibitors; assay type: biochemical
Method in brief: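 Same kynurenine assay with purified human IDO (37°C, 1 h, Ehrlich's reagent, A480), run at five L-tryptophan concentrations crossed with four inhibitor concentrations, including zero. Mode of inhibition was taken from Lineweaver-Burk plots. Ki was calculated from the y-intercept, (1 + [I]/Ki)/Vmax. Independent measurements, at least triplicate.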

T1 sequence (P14902 whole entry): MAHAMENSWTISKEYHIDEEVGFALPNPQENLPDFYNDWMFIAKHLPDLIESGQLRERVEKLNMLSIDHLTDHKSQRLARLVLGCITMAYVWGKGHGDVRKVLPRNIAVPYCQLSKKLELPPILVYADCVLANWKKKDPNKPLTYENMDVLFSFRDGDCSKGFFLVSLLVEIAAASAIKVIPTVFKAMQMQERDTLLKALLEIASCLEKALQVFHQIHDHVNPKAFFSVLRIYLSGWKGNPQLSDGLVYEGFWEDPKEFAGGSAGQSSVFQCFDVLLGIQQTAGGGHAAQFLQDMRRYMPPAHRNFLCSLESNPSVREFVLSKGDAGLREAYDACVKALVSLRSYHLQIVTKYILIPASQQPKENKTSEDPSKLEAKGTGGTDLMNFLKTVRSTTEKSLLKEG

SMILES	IC50 (purified human IDO [1])	inhibition at 100 µM (purified human IDO [1])	Ki (purified human IDO [2])
O=C1c2cccc(O)c2C(=O)c2c(O)cc(CO)cc21 [Compound 1, aloe emodin]	46.5 ± 1.51 µM	67.4 ± 2.53%	85.3 µM
Cc1cc(=O)c2c(CO)cc(O)cc2o1 [Compound 10, 7-hydroxy-5-(hydroxymethyl)-2-methylchromone]		5.86 ± 3.08%	
Cc1cc(O)cc(O)c1 [Compound 11, 5-methylresorcinol]		10.2 ± 1.75%	
CC1=CC(=O)c2ccccc2C1=O [Menadione, reference compound]	3.71 ± 1.26 µM		
